Measured values as given in the array DNA melting data of Ke et al. (doi:10.1101/2024.01.08.574731).

Experiments:
[1] = folding enthalpy; higher = less favourable; fluorescence melt of hairpins on a sequencing array, two-state fit; details: sodium 0.088 M
Summary of the method: (§1)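 Folding enthalpy and melting temperature come from bootstrapped two-state fits to Cy3 fluorescence of library hairpins carrying annealed Cy3 and quencher oligos on a sequenced MiSeq flow cell. Imaging was done in 50 mM Na-HEPES pH 8.0, 25 mM NaCl, stepping by 2.5 °C up to 60 °C, and signals were normalised to pre-quench Cy3 and to control constructs. Results of four replicates were combined by inverse variance, and fitted temperatures were raised by 9.35 °C to match UV melts.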

[2] = melting temperature; fluorescence melt of hairpins on a sequencing array, two-state fit, raised by 9.35 °C to match UV melts; details: sodium 0.088 M
Summary of the method: as §1

| Sequence | folding enthalpy [1] | Tm [2] |
| --- | --- | --- |
| GCGTACCACGC ((((...)))) | -24.7 kcal/mol | 55.9 °C |
| GCGTACCCACGC ((((....)))) | -21.2 kcal/mol | 53.1 °C |
| GCGTACGAAAGTAAACGC ((((((....)))..))) | -34.5 kcal/mol | 51.9 °C |
| GCGTACGAAAGTACCGC ((((((....))).))) | -22.2 kcal/mol | 56.8 °C |
| GCGTACGAAAGTAGCCGC ((((((....)))..))) | -14.4 kcal/mol | 51.2 °C |
| GCGTACGAACGC ((((....)))) | -23.9 kcal/mol | 51.5 °C |
| GCGTACGGAAACACACGC ((((..(....)..)))) | -28.7 kcal/mol | 38.8 °C |
| GCGTACGGAAACGTACAC (.(((((....))))).) | -15.1 kcal/mol | 42.8 °C |
| GCGTACGTACGC ((((....)))) | -29.9 kcal/mol | 55.3 °C |
| GCGTACTCGAAAGAGCGC (((..(((....)))))) | -28.6 kcal/mol | 47.8 °C |
| GCGTAGACACGC ((((....)))) | -19.8 kcal/mol | 50.7 °C |
| GCGTAGATACGC ((((....)))) | -19.8 kcal/mol | 52.9 °C |
| GCGTAGCCGAAAGGCCGC (((..(((....)))))) | -16.8 kcal/mol | 58 °C |
| GCGTAGCGAAAGCATCGC (((..((....))..))) | -15.4 kcal/mol | 55.1 °C |
| GCGTAGCGAAAGCCACGC ((((.((....)).)))) | -18.7 kcal/mol | 60.1 °C |
| GCGTAGCGAAAGCTATGC ((.((((....)))).)) | -18 kcal/mol | 62.4 °C |
| GCGTAGCGAAAGCTGGGC ((..(((....)))..)) | -12.1 kcal/mol | 49.3 °C |
| GCGTAGCGAAAGCTTTGC ((..(((....)))..)) | -7.28 kcal/mol | 42.9 °C |
| GCGTAGGAACGC ((((....)))) | -16.3 kcal/mol | 49.2 °C |
| GCGTAGGCGAAAGCCCGC (((..(((....)))))) | -19.7 kcal/mol | 61.9 °C |
| GCGTAGGGAAACCCACGC ((((.((....)).)))) | -37.3 kcal/mol | 54.3 °C |
| GCGTAGGGAAACCTACAC (.(((((....))))).) | -14.5 kcal/mol | 40.8 °C |
| GCGTAGGTACGC ((((....)))) | -20.3 kcal/mol | 52.8 °C |
| GCGTATAAACGC ((((....)))) | -19.7 kcal/mol | 50.4 °C |
| GCGTATCACGC ((((...)))) | -34.2 kcal/mol | 56.9 °C |

| Sequence | folding enthalpy [1] | Tm [2] |
| --- | --- | --- |
| GCGTATGAAAATACGC ((((((....)))))) | -36 kcal/mol | 63 °C |
| GCGTATGGAAACATATGC ((.((((....)))).)) | -46.8 kcal/mol | 47.8 °C |
| GCGTATGGAAACATGTGC ((..(((....)))..)) | -11.6 kcal/mol | 38.8 °C |
| GCGTATTACGC ((((...)))) | -25 kcal/mol | 54 °C |
| GCGTATTCACGC ((((....)))) | -25.6 kcal/mol | 53 °C |
| GCGTCAGAACGC ((((....)))) | -23.6 kcal/mol | 52 °C |
| GCGTCAGCACGC ((((....)))) | -8.99 kcal/mol | 61.9 °C |
| GCGTCAGGAAACCGACAC (.(((.(....).))).) | -16 kcal/mol | 27.4 °C |
| GCGTCAGGAAACCGACGC (((((.(....).))))) | -32.9 kcal/mol | 58.6 °C |
| GCGTCAGGACGC ((((....)))) | -26 kcal/mol | 56.5 °C |
| GCGTCATCACGC ((((....)))) | -22.5 kcal/mol | 50.4 °C |
| GCGTCCACACGC ((((....)))) | -27.1 kcal/mol | 52.4 °C |
| GCGTCCACGAAAGTGCGC (((..(((....)))))) | -23.3 kcal/mol | 48.6 °C |
| GCGTCCGAAAGGAACCGC ((((((....)))..))) | -20.3 kcal/mol | 48.5 °C |
| GCGTCCGAAAGGAGTCGC ((((((....)))..))) | -22.9 kcal/mol | 49.5 °C |
| GCGTCCGAAAGGATCCGC ((((((....)))..))) | -21.2 kcal/mol | 44.7 °C |
| GCGTCCGAACGC ((((....)))) | -21.8 kcal/mol | 53.2 °C |
| GCGTCCGGAAACGGACAC (.(((((....))))).) | -11.2 kcal/mol | 51 °C |
| GCGTCCGGACGC ((((....)))) | -40.9 kcal/mol | 60.3 °C |
| GCGTCCTCGAAAGAGCGC (((..(((....)))))) | -24.9 kcal/mol | 48.4 °C |
| GCGTCGCCACGC ((((....)))) | -15.9 kcal/mol | 53.7 °C |
| GCGTCGCGAAAGCCACGC ((((.((....)).)))) | -31.1 kcal/mol | 64 °C |
| GCGTCGCGAAAGCCGCGC (((..((....))..))) | -29.7 kcal/mol | 66 °C |
| GCGTCGCGAAAGCTAAGC ((.(.((....)).).)) | -20.2 kcal/mol | 51.4 °C |
| GCGTCGCTACGC ((((....)))) | -13.7 kcal/mol | 55.2 °C |

| Sequence | folding enthalpy [1] | Tm [2] |
| --- | --- | --- |
| GCGTCGTACGC ((((...)))) | -18.3 kcal/mol | 65.6 °C |
| GCGTCTACGAAAGTACGC (((..(((....)))))) | -28.4 kcal/mol | 47.6 °C |
| GCGTCTCGACGC ((((....)))) | -26.9 kcal/mol | 68.6 °C |
| GCGTCTGACGC ((((...)))) | -24.1 kcal/mol | 56.7 °C |
| GCGTCTTCGAAAGAACGC (((..(((....)))))) | -26 kcal/mol | 46.6 °C |
| GCGTGACCACGC ((((....)))) | -21.2 kcal/mol | 61.3 °C |
| GCGTGAGACGC ((((...)))) | -18.8 kcal/mol | 51 °C |
| GCGTGAGGAAACCCACGC (((((.(....).))))) | -42.2 kcal/mol | 57.7 °C |
| GCGTGATGACGC ((((....)))) | -25.1 kcal/mol | 52.8 °C |
| GCGTGCGAAAGCACCCGC ((((((....)))..))) | -10.1 kcal/mol | 43.7 °C |
| GCGTGCGAAAGCATCCGC ((((((....)))..))) | -17.3 kcal/mol | 47.6 °C |
| GCGTGCGGAAACGCACAC (.(((((....))))).) | -8.53 kcal/mol | 50.3 °C |
| GCGTGCGGAAACGTACGC ((((.((....)).)))) | -31.7 kcal/mol | 66.3 °C |
| GCGTGCGGAAACGTGCGC (((..((....))..))) | -25.6 kcal/mol | 59.6 °C |
| GCGTGCGTACGC ((((....)))) | -13.7 kcal/mol | 64.8 °C |
| GCGTGGCGAAAGCAAAGC ((.(.((....)).).)) | -17.4 kcal/mol | 52.1 °C |
| GCGTGGCGAAAGCAATGC ((.(.((....)).).)) | -19.6 kcal/mol | 52.8 °C |
| GCGTGGCGAAAGCACCGC (((..((....))..))) | -31.9 kcal/mol | 62.2 °C |
| GCGTGGCGAAAGCCCGGC ((..(((....)))..)) | -14.9 kcal/mol | 57.8 °C |
| GCGTGGCGAAAGCGGCGC (((..((....))..))) | -40.4 kcal/mol | 67.7 °C |
| GCGTGGCGAAAGCTAAGC ((.(.((....)).).)) | -23.3 kcal/mol | 58.3 °C |
| GCGTGGCGACGC ((((....)))) | -16.4 kcal/mol | 65.1 °C |
| GCGTGGGGAAACCTGCGC (((..((....))..))) | -37 kcal/mol | 53.3 °C |
| GCGTGTAGACGC ((((....)))) | -21.4 kcal/mol | 58.5 °C |
| GCGTGTCCACGC ((((....)))) | -32.9 kcal/mol | 61.5 °C |

| Sequence | folding enthalpy [1] | Tm [2] |
| --- | --- | --- |
| GCGTGTCGACGC ((((....)))) | -24.6 kcal/mol | 55.4 °C |
| GCGTGTGGAAACGCACGC (((((.(....).))))) | -34.5 kcal/mol | 67.3 °C |
| GCGTGTGGAAACGCATGC ((.((.(....).)).)) | -23.4 kcal/mol | 47.4 °C |
| GCGTTAATACGC ((((....)))) | -21.1 kcal/mol | 51.1 °C |
| GCGTTACACGC ((((...)))) | -19.8 kcal/mol | 58.1 °C |
| GCGTTAGCGAAAGCTCGC (((..(((....)))))) | -12.5 kcal/mol | 44.2 °C |
| GCGTTAGGAAACTAATGC ((.((((....)))).)) | -43.2 kcal/mol | 47.5 °C |
| GCGTTAGGAAACTGACGC ((((.((....)).)))) | -42.5 kcal/mol | 53.6 °C |
| GCGTTATAACGC ((((....)))) | -30.4 kcal/mol | 55.5 °C |
| GCGTTCCGAAAGGATCGC (((.(((....))).))) | -35.4 kcal/mol | 61.6 °C |
| GCGTTCGAAAGAACCGC ((((((....))).))) | -23.8 kcal/mol | 54.3 °C |
| GCGTTCGCGAAAGCGCGC (((..(((....)))))) | -19.3 kcal/mol | 52.7 °C |
| GCGTTCGGAAACGAGTGC ((..(((....)))..)) | -25.7 kcal/mol | 41.8 °C |
| GCGTTCGGACGC ((((....)))) | -25.4 kcal/mol | 53.5 °C |
| GCGTTCTAACGC ((((....)))) | -25.8 kcal/mol | 58.5 °C |
| GCGTTGATACGC ((((....)))) | -23.1 kcal/mol | 53.1 °C |
| GCGTTGCGAAAGCATAGC ((..(((....)))..)) | -26.5 kcal/mol | 58.4 °C |
| GCGTTGGGAAACTGACGC ((((..(....)..)))) | -35.3 kcal/mol | 49.7 °C |
| GCGTTGTCACGC ((((....)))) | -22.4 kcal/mol | 52.2 °C |
| GCGTTTCAACGC ((((....)))) | -27.6 kcal/mol | 60.2 °C |
| GCGTTTCACGC ((((...)))) | -34.8 kcal/mol | 59.1 °C |
| GCGTTTCCACGC ((((....)))) | -22.6 kcal/mol | 53.5 °C |
| GCGTTTCGAAAGAACGC (((.(((....)))))) | -33.8 kcal/mol | 57.6 °C |
